Shown are actives, neighbours in structure and some others; about 0.85% of the full set was active somewhere.
V1R ag counter = agonists of human V1a receptor, primary screen, counter-screen for OXTR agonist project, fluorescence, CHO-V1R cells. Vasopressin V1a receptor (Homo sapiens), P37288. Fluo-8 calcium fluorescence, agonist mode; 0% DMSO, 100% 3 nM vasopressin. activation, % at 3 µM. 0.25% of 320,000 active. AID 2797, 2010;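 active means activation above the mean activation of all tested compounds plus 3 SD, per screening run, cut at about 20% in these data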;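 further: signal is peak over basal fluorescence ratio across a 100 second FLIPR read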
Target sequence (P37288 whole entry, looked up): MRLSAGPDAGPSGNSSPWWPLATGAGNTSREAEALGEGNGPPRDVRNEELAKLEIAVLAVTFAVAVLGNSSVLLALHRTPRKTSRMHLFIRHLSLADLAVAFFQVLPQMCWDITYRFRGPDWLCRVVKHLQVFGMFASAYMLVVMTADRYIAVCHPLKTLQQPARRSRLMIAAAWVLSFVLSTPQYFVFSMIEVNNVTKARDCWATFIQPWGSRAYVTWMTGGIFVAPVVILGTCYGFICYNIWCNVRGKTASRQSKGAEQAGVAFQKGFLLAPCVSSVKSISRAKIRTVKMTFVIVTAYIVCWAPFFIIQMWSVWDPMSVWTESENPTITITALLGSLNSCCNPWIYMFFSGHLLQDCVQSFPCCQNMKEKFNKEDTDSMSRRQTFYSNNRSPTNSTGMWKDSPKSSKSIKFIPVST
OXTR potentiator = human OXTR potentiators, primary screen, fluorescence, CHO-OTR cells, Fluo-8 calcium | Oxytocin receptor (Homo sapiens), P30559 | Fluo-8 calcium fluorescence, potentiator mode; 0% = oxytocin EC15, 100% = EC100 | activation, % at 3 µM | 0.061% of 320,000 active;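 active means activation above that plate's cutoff, the mean activation of tested compounds plus 3 SD, cut at about 6.6% in these data, passing the limit was not always enough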
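System: human OTR in CHO cells / Also added: sub-maximal oxytocin, roughly EC15 / Control set: EC15 oxytocin low, 75 nM oxytocin high / Schedule: 6 min compound pre-incubation at room temperature, 100 s kinetic read / Compound: single-point 3.0 µM / Replication: singlicate / Technique: Fluo-8 calcium dye fluorescence / Read-out basis: % activation of max/min ratio relative to oxytocin controls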
TRPN1 ag = zebrafish TRPN1 channel agonists, primary screen, cell-based, HEK293, calcium fluorescence; transient receptor potential cation channel N1 (TRPN1/NompC), Danio rerio; HEK293 zebrafish TRPN1-YFP, Fluo-8 calcium fluorescence; 100% = response to 87 µM carbachol; activation, % at 3 µM; 0.18% of 220,000 active; AID 1424, 2008;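 active means activation above its plate's cutoff, the mean activation of test wells on that plate plus 3 SD, cut at about 19% in these data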
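Assay system: Zebrafish TRPN1-YFP in HEK293 cells | Incubation: Dye loading 1 h at 37 °C, then 30 min room temperature | Measured by: Kinetic Fluo-8 fluorescence, ex 470-495, em 515-575 nm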
OXTR ag = human OXTR agonists, primary screen, fluorescence, CHO-OTR cells, Fluo-8 calcium; activation, % at 3 µM; 0.32% of 320,000 active; Fluo-8 calcium fluorescence; normalized: DMSO 0%, oxytocin 100%; AID 2435, 2010; Oxytocin receptor (Homo sapiens), P30559;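 active means activation above the mean of all tested compounds plus 3 SD, cutoff set per screening run, cut at about 20% in these data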;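 further: peak over basal fluorescence ratio from a 100 s FLIPR kinetic read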
TRPML3 agonist = human TRPML3 channel agonists, primary screen, cell-based, HEK293 TRPML3-YFP, Fluo-8 calcium fluorescence, 3 µM; 0.29% of 220,000 active; activation, % at 3 µM; 100% = the carbachol control signal; Mucolipin-3 (Homo sapiens), Q8TDD5;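 active means activation above its plate's cutoff, the mean activation of the plate's test wells plus 3 SD, cut at about 12% in these data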
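Test system: HEK293 cells stably carrying human TRPML3-YFP; Doses: single dose, 3 µM final nominal compound, 0.3% DMSO final; Schedule: dye loading 1 h 37 °C then 30 min ambient, 125 s read; Technique: Fluo-8 calcium fluorescence; Benchmarks: high control carbachol 87 µM, low control DMSO.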
CRFR2-BP ag = agonists of CRF-BP/CRF-R2 complex, primary screen, cell-based, HEK293, calcium dye fluorescence, uHTS; AID 588473, 2011; calcium dye fluorescence (FLIPR); percent of saturating CRF peptide response; 0.46% of 350,000 active; CRF-binding protein / CRF receptor 2 complex (human); activation, % at 13.2 µM;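 active means activation of at least 50%, plus an integration ratio under a set limit after plate pattern correction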
A number is an active result; . = inactive; / = no result given; ! = a repeat was not active.

SMILES	V1R ag counter	OXTR potentiator	TRPN1 ag	OXTR ag	TRPML3 agonist	CRFR2-BP ag
Cc1cc(N)cc(C)c1-c1c(Br)cc(N)cc1Br	/	/	/	/	/	.
O=C(Nc1ncc([N+](=O)[O-])s1)c1cccc([N+](=O)[O-])c1	.	.	.	.	.	65.9
Cc1ccc2c(CC(=O)Nc3sccc3C(N)=O)coc2c1	.	.	.	.	.	95
N#C/C(=C\c1ccc(N2CCOCC2)o1)C(=O)NC1CCCCC1	.	.	.	.	.	96
CCOC(=O)c1sc(NC(=O)CSc2n[nH]c(-c3ccncc3)n2)c(C#N)c1C	.	.	.	.	.	.
Clc1ccc(-c2nnc(Sc3nc4ccccc4o3)c3ccccc23)cc1	.	.	.	.	.	.
CCc1nn(CC(=O)NCCN2CCN(C)CC2)c(=O)c2cc3c(OC)cccc3n12	.	.	/	.	/	.
CCOc1cc(/C=C(/C#N)C(=O)Nc2ccc(O)cc2)cc(Br)c1O	.	.	.	.	.	95.6
COc1ccc(C2C(C#N)=C(N)Oc3cc(O)ccc32)cc1C (configuration not stated)	.	.	/	.	/	54.8
Oc1ccccc1N=Cc1c(O)ccc2ccccc12	/	/	.	/	.	123
Cc1ccccc1S(=O)(=O)N(C)C[C@@H]1OCc2ccccc2-c2c(n(C)c3ccccc23)C(=O)N([C@H](C)CO)C[C@@H]1C	/	/	/	/	/	.
O=S(=O)(c1cnc(Cl)c(Cl)c1)N1CCc2ccccc21	.	.	.	.	16	.
COc1ccc(C=NCCc2ccc(OC)c(OC)c2)cc1OC	/	/	/	/	/	.
COc1ccccc1N=C1NC(=O)/C(=C/c2ccc(N(C)C)cc2)S1	24.5	.	/	24.7	/	79.4
COc1ccccc1N/C(N)=N/c1nc(C)cc(C)n1	.	.	.	.	.	.
COc1ccc(-c2c(C#Cc3ccsc3)c3cc(-c4ccc(C(N)=O)cc4)ccc3n2C)cc1	.	.	/	.	/	.
Cc1cc(C)n2nc(SCC(=O)Nc3ccccc3C)nc2n1	.	.	/	.	/	.
CCN1C(=O)c2cccc3c(N)ccc(c23)C1=O	104.3	.	/	76.6	/	.
COc1ccc(-n2c(C)cc(/C=C3/SC(=S)N(C)C3=O)c2C)cc1	.	.	.	.	.	57.5
COc1ccc(CNC(=O)C2CCC(=O)N(C3CCCCCC3)C2)c(OC)c1 (configuration not stated)	/	/	/	/	/	.
Cc1c(CC(=O)N2C[C@H]3C[C@@H](C2)c2cccc(=O)n2C3)c(=O)oc2cc3occ(C(C)(C)C)c3cc12	.	.	/	.	/	.
O=C(N/N=C/c1cc(Br)cc(Br)c1O)c1cccc(S(=O)(=O)N2CCOCC2)c1	.	.	.	.	.	69.3
N#C/C(=C/c1ccc(N2CCOCC2)o1)C(=O)Nc1ccccc1	/	/	72	/	36	149
COc1ccc(NC(=O)CN(C)C(=O)c2ccc3c(c2)S(=O)(=O)N=C2CCCCCN23)cc1	.	.	/	.	/	.
COc1ccc(NC(=O)COc2cccc3c2CCN(C)C3=O)c(OC)c1	.	.	/	.	/	.
SMILES	V1R ag counter	OXTR potentiator	TRPN1 ag	OXTR ag	TRPML3 agonist	CRFR2-BP ag
CCOc1cc(C(c2c(C)[nH][nH]c2=O)c2c(C)[nH][nH]c2=O)ccc1OS(=O)(=O)c1ccccc1	.	.	.	.	.	.
O=C(Nc1ccc(Cl)cc1)Nc1ccc(Cl)c(Cl)c1	.	.	/	.	/	.
Cc1cc2c(cc1S(=O)(=O)CCC(=O)NC1CCCCC1C)OCC(=O)N2 (configuration not stated)	.	.	/	.	/	83.3
Cc1cc(-c2ccc(N3CCOCC3)cc2)nc2ccccc12	.	.	.	.	.	58
COCCNC(=O)/C(C#N)=C/c1ccc(N2CCOCC2)o1	.	.	.	.	.	.
Cn1c2ccccc2c(=O)c2c(=O)n(C3CCCCC3)c(-c3ccco3)nc21	29	.	.	.	.	99
CC1CCCC(NC(=O)CCCCCn2c(=S)[nH]c3ccsc3c2=O)C1C (configuration not stated)	/	/	/	/	/	.
CC(CCC(C)C(C)(C)C)[C@@H]1CC[C@H]2C3C[C@H](OS(O)(=S)=S)[C@H]4C[C@H](OS(O)(=S)=S)[C@@H](OS(O)(=S)=S)C[C@]4(C)[C@H]3CC[C@]12C (some centres not stated) (tested in a mixture with another compound)	71.0!	.	/	58.5	/	55.3
COc1cc(C2C(C#N)=C(N)Oc3cc(O)ccc32)cc2c1OCO2 (configuration not stated)	.	.	.	.	.	.
CCc1ccc(NC(=O)C(CC)c2ccccc2)cc1 (configuration not stated)	35.0	.	.	27.1	.	59.5
Cc1cc(C)nc(/N=C(\N)Nc2cccc(OCc3ccccc3)c2)n1	49.7	.	72.3	46.1	61.2	107.7
CCC(C(=O)NC1CCCC1)n1c2ccccc2c2nc(=O)cc(C)n21 (configuration not stated)	/	/	/	/	/	.
COc1cccc(CN2CC(C(=O)NCCSc3nnnn3C)CCC2=O)c1 (configuration not stated)	.	.	/	.	/	.
CCOC(=O)Cn1c(COc2ccccc2OC)[n+](C)c2ccccc21	.	.	/	.	/	.
COC(=O)c1ccc(OCC(=O)NCCC2=CCCCC2)c(OC)c1	.	.	/	.	/	.
COCCN(Cc1cc2cc(C)ccc2[nH]c1=O)S(=O)(=O)c1ccc(Cl)cc1	.	.	/	.	/	.
CCC(NC(=O)Nc1nnc(C(F)(F)F)s1)(C(F)(F)F)C(F)(F)F	.	.	26	.	23	.
O=c1c2[nH]c3ccccc3c2ncn1CCC1=CCCCC1	.	.	.	.	.	.
C#CCOCCOCCOCCNc1nc(N2CCN(C(=O)CCCCCCCCCCNC(=O)[C@H]([C@@H](C)CC)n3cc(CCCCCN)nn3)CC2)nc(N2CCN(C(=O)CCCCCCCCCCNC(=O)[C@H](CO)n3cc(CCCCCN)nn3)CC2)n1	46.2	.	/	22.4	/	76.6
O=C(Cc1ccc(NC2=NC3CS(=O)(=O)CC3S2)cc1)NCc1ccccc1Cl (configuration not stated)	.	.	/	.	/	.

From PubChem
